# Screening results deposited in PubChem by Broad Institute.
# Env fusion inh: HIV envelope-mediated fusion inhibition | HeLa-JRFL Env/CEM21 cell fusion, luciferase | hit rate 1.1% among 360,000 | AID 651610 | inhibition, % at 12.3 µM;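 active = mean replicate inhibition score of at least 50 and every replicate individually at or above 50; inconclusive = only one of the two criteria met; inactive = mean below 50 and not all replicates reaching 50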;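 also: 0% = plate neutral controls and 100% = maraviroc near 300 nM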
# PGC1a acetyl inh: modulators of PGC1a acetylation; inhibition, % at 15.6 µM; hit rate 0.17% among 350,000; AID 651687; U2OS PGC1a acetylation, AlphaScreen anti-acetyl-lysine; with virally co-expressed GCN5 acetyltransferase;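 active = every replicate shows inhibition of at least 40%; inconclusive = mean inhibition at least 40% but some replicate below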;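 also: 0% = neutral control wells and 100% = positive control wells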
# Cneo AK release: Cryptococcus neoformans lysis via adenylate kinase release. lysis activity, % at 15 µM. AID 651654. C. neoformans lysis, adenylate kinase release luminescence, 4 h; normalised: neutral wells 0, clomiphene wells 100. hit rate 0.2% among 360,000;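 active = mean lysis activity across replicates of at least 80%, whatever share of replicates individually reach that level; inactive = mean lysis activity below 80%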
#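 Assay system: log-phase C. neoformans yeast / Quantity: yeast cell density of 5 × 10^6 cells/mL / Medium: fresh YPD growth medium / Compound: single dose / Timing: static 4 h at 37 °C with compound, 1 h detection / Measured by: adenylate kinase release luminescence / Read-out: lysis from increased AK signal / Benchmarks: Clomiphene as positive lysis control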
# FGF22 binding: FGF22 (human) thermal shift binding; Q9HCT0; recombinant FGF22 thermal shift, SYPRO orange fluorescence; percent of sucrose octasulfate shift, DMSO zero; activity (Tm shift, normalised), % at 9.99 µM; hit rate 1.5% among 340,000; AID 651658;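 active = mean Tm shift, scaled 0 neutral to 100 positive control, at about 1.3% or above, every replicate too, limit read from the data; inconclusive = no clear call, values can overlap the other calls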
# Target sequence (Q9HCT0 whole entry, looked up): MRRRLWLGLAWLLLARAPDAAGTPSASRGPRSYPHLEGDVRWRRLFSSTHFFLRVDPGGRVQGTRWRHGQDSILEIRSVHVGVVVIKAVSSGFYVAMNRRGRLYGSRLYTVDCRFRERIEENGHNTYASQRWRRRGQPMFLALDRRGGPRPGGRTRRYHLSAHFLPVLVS
# Ecoli rRNA inh: inhibits bacterial ribosomal RNA function over humanized ribosomes. AID 720706. hit rate 1.6% among 350,000. GFP signal change (wild-type ribosome), % (test concentration not listed). E. coli WT GFP vs humanized-ribosome RFP mutants, fluorescence, 24 h; hits give low values; DMSO median 0, no signal -100;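 active = significant combined selectivity score with lowered wild-type GFP, culture density cut under 30%, mutant RFP and density less affected; inactive = any of these conditions unmet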
# ERAP1 HTS inh: ERAP1 (human) enzyme inhibition; hit rate 0.15% among 340,000; Q9NZ08; inhibition, % at 10.7 µM; recombinant ERAP1, Leu-AMC fluorescence, 60 min;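 active = mean replicate inhibition of at least 30%, or all replicates individually reaching that 30% level; inactive = mean below 30% and not every replicate reaching it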;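 also: 0% = neutral control wells and 100% = L-leucinethiol positive control wells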
# Active calls of the source: *; ? = inconclusive; nt = no result given; [ ] = dose if it differs, or a comment. Compounds with a hit are over-represented: about 3.5% of the library has one in this group of screens.
SMILES,Env fusion inh,PGC1a acetyl inh,Cneo AK release,FGF22 binding,Ecoli rRNA inh,ERAP1 HTS inh
Nc1nc2c(nc(Br)n2[C@@H]2O[C@@H]3COP(=O)(O)O[C@H]3[C@H]2O)c(=O)[nH]1,-29,6,-1,0,nt,0
C[C@@H]1CN([C@H](C)CO)C(=O)c2cc(NC(=O)Nc3ccccc3)ccc2O[C@@H](C)CCCCO[C@@H]1CN(C)Cc1ccc(C(F)(F)F)cc1,58*[16.7 µM],9,-1,0,0,nt
CCOC(=O)[C@]12CCC=C1N(Cc1ccc3c(c1)OCO3)C(=O)[C@H](CC(=O)NCc1cccs1)C2,-11,nt,nt,43*,-25,-1
O=[N+]([O-])c1ccc2nc(/C=C/c3ccc(Cl)cc3)[nH]c2c1,-61,-22,-2,nt,nt,nt
CCCCN(CC)c1nc(-c2ccncc2)nc2ccccc12,64*,-14,11,nt,nt,nt
CN(CCO)c1ccc(C=NNc2ccc([N+](=O)[O-])cc2S(=O)(=O)Nc2ccccc2C(=O)O)cc1,-10,7,-4,nt,-14*,-26
C#CCOc1ccccc1CNc1ccccc1,-5,nt,nt,43*,nt,-3
COCCNC(=S)N(CCc1c(C)[nH]c2ccc(Cl)cc12)Cc1cccs1,18,-13,-1,0,-22*,-1
O=S(=O)(Nc1ccc2c(c1)nc1n2CCOC1)c1ccc(Cl)cc1,-25,-15,4,nt,nt,nt
O=c1cc(CSc2nc(NCc3ccccc3)c3ccccc3n2)nc2ccc(Cl)cn12,-3,3,1,0,-32*,2
Cc1ccc(CN(C)C(=O)c2ccc(S(=O)(=O)N3CCCCCC3)cc2)o1,17,1,0,0,-5,0
C[C@H]1CN([C@@H](C)CO)C(=O)c2cc(NC(=O)Nc3ccc(F)cc3)ccc2O[C@@H]1CN(C)S(C)(=O)=O,14[16.7 µM],-1,100*,0,1,-4
N#Cc1nc(Nc2cc(F)cc(F)c2)c2ncn(CC(F)F)c2n1,-37,nt,1,0,-27,4
C[C@@H]1CN([C@H](C)CO)C(=O)c2cc(NC(=O)Nc3ccc(C(F)(F)F)cc3)ccc2O[C@H]1CN(C)C(=O)Nc1cccc2ccccc12,13[16.7 µM],-4,2,0,7,nt
CC(=O)Nc1ccccc1OCC(=O)NCC(F)(F)F,13,nt,nt,44*,9,-1
C=CS(=O)(=O)N(Cc1ccccc1)[C@H](CO)CC(C)C,-2,-16,-1,0,7,1
C[C@@H]1CN([C@H](C)CO)S(=O)(=O)c2ccc(C#Cc3ccccn3)cc2O[C@H]1CN(C)Cc1ccccc1,3[16.7 µM],-30,91*,0,-13,-1
CCOc1cc(/C=N/Nc2ccc(S(=O)(=O)Nc3ccccc3C(=O)O)cc2[N+](=O)[O-])cc(Cl)c1O,-13,nt,1,0,-8.1*,-61
COc1ccc(CNS(=O)(=O)c2ccc3c(c2)CC(C)N3C(=O)C2CC2)cc1 (stereo unspecified),6,0,-1,0,5,-1
COc1ccccc1NS(=O)(=O)c1ccc(C(=O)NCc2ccc(S(N)(=O)=O)cc2)cc1,-5,-2,3,-1,12,-1
COc1cccc(/C=N\NC(=O)Cn2nnc3ccccc32)c1O,10,-1,nt,0,-20*,-4
COc1ccc(CN(CC2CCC(C(=O)O)CC2)C(=S)Nc2ccc(C)c(Cl)c2)cc1 (stereo unspecified),15,nt,-2,0,-33*,6
Cc1ccc(N(C(=O)Nc2ccccc2)C2=NCCC2)cc1,-10,6,7,0,-9,nt
COCCCNC(=O)C1CCN(S(=O)(=O)N(CC(C)C)CC(C)C)CC1,17,-3,0,nt,nt,nt
COc1cc(-c2nc3ccccc3s2)ccc1O,-130,4,2,nt,nt,nt
SMILES,Env fusion inh,PGC1a acetyl inh,Cneo AK release,FGF22 binding,Ecoli rRNA inh,ERAP1 HTS inh
Cc1nnc(SCC(=O)NCc2ccc3c(c2)OCO3)n1C,-16,4,nt,43*,16,2
COc1cccc2cc(C(=O)Nc3ccc(F)cc3)c(=Nc3ccc(C(=O)O)cc3)oc12,4,-10,-1,43*,8,4
c1nc(SSc2ncnc3nc[nH]c23)c2[nH]cnc2n1,-6,16,nt,0,-4,33*
S=c1[nH]nc(-c2ccco2)n1/N=C/C(Cl)=C/c1ccccc1,-59,-65,-5,nt,-36*,nt
COc1cccc(OC)c1NC(=O)C1CCCN1C(=O)Nc1ccccc1F (stereo unspecified),0,2,8,0,6,-5
CCCCN(CCCC)C(=O)/C=C/c1cccc([N+](=O)[O-])c1,nt,-7,nt,nt,nt,nt
O=C(NC12CC3CC(CC(C3)C1)C2)N(Cc1ccccc1)Cc1ccncc1,62*,-5,-2,0,-4,-3
COc1ccc(NC(=O)c2cccn(CC=C(C)C)c2=O)cc1,-1,8,nt,0,-26*,-1
CCOC(=O)C1CCN(Cc2ccc(OCc3ccccc3)cc2)CC1,10,16,12,0,8,-1
Cc1ccc(S(=O)(=O)N2[C@@H]3CNC[C@H]2C3c2ccc(-c3cccnc3)cc2)cc1 (stereo partly specified),nt,2,nt,nt,0,1
Nc1ccc2c(c1)Cc1cc(Cl)c(Cl)cc1-2,60*,0,1,0,-6,-2
COc1ccc(-c2c(-c3cc(OC)c(OC)c(OC)c3)noc2C)cn1,nt,nt,1,nt,nt,nt
OCc1ccc(O)c2ncccc12,nt,nt,-1,nt,nt,nt
COc1cccc(C2=CC(=O)C[C@H](c3ccc4c(c3)OCO4)C2)c1OC,nt,7,-1,nt,nt,nt
CCOc1ccc(N2C(=O)/C(=C\c3ccc(OC)c(O)c3)S(=O)(=O)C2c2cccc([N+](=O)[O-])c2)cc1 (stereo unspecified),14,nt,nt,0,13,-1
O=[N+]([O-])c1ccc(COc2cccc(CN3CCCC3)c2)cc1,-5,12,-1,0,3,1
COc1ccc(-n2cccc2/C=C2\C(=N)N3N=C(c4ccco4)SC3=NC2=O)cc1,-1,nt,nt,0,-23*,-2
COc1cccc(C(=O)Oc2c(Br)cc(Br)cc2/C=N/NC(=O)c2cc(C)[nH]n2)c1,45,-7,nt,1,-20*,1
O=C(NCc1cccs1)C(Cc1ccccc1)NS(=O)(=O)c1cccs1 (stereo unspecified),55*,13,-3,nt,nt,nt
COC(=O)[C@H](Cc1ccccc1)NC(=O)Cn1cnc2c(NCc3ccccc3)ncnc21,1,5,3,0,-12,-1
O=C(Nc1cccc(C(F)(F)F)c1)N1CCC(c2nc(-c3ccc(F)cc3)no2)CC1,69*,-13,-5,nt,-5,-5
O=C1NC[C@@H](CCCCN2C[C@H](Cc3ccccc3)N(CC3CCCCC3)C(=O)C2=O)N(CCc2ccc(O)cc2)C1=O,21,nt,nt,0,-16,nt
O=C1NCCN(Cc2ccc(Cl)c(F)c2)C1CC(=O)N1CCCO1 (stereo unspecified),-29,nt,nt,43*,nt,1
O=C(c1cnc2n(c1=O)CCS2)N1CCN(c2ccc([N+](=O)[O-])cc2)CC1,-19,-17,0,0,-5,8
O=C1[C@H]2[C@@H](c3ccc(F)cc3)N3C(=O)N(c4ccccc4)C(=O)[C@@]3(Cc3ccccc3)[C@H]2C(=O)N1C1CCCCC1,107*,nt,2,0,11,-5
CCS(=O)(=O)NC[C@@H]1[C@@H](c2ccccc2)[C@@H](CO)N1CC1CC1,nt,nt,nt,nt,2,0
O=C1CCCCC1C(O)(C(=O)c1ccccc1)c1ccccc1 (stereo unspecified),nt,-21,1,43*,-18,1
